Assays:
Type in all cases: functional, cell-based
L1210 = test: Cytostatic activity against mouse L1210 cells assessed as inhibition of cell proliferation after 48 hrs by coulter counting analysis
In short: (§1)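 Anti-proliferative screen in murine leukemia L1210, human T-lymphocyte CEM and human cervix carcinoma HeLa cultures. The value reported is the IC50, the concentration that inhibits cell proliferation by 50%.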

CCRF-CEM = test: Cytostatic activity against human CEM cells assessed as inhibition of cell proliferation after 72 hrs by coulter counting analysis; in short: as §1
HeLa = test: Cytostatic activity against human HeLa cells assessed as inhibition of cell proliferation after 72 hrs by coulter counting analysis; in short: as §1
CAKI-1 = test: Cytostatic activity against human Caki1 cells assessed as inhibition of cell proliferation after 96 hrs by coulter counting analysis; details: CAKI-1, 96 h
In short: (§2)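 Anti-proliferative testing extended to human kidney Caki-1 and human liver Huh-7 tumour cells. The value reported is the IC50, the concentration that inhibits tumour cell growth by 50%.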

Huh-7 = test: Cytostatic activity against human HuH7 cells assessed as inhibition of cell proliferation after 96 hrs by coulter counting analysis; details: Huh-7, 96 h; in short: as §2

Compound	IC50 (L1210; Mus musculus, L1210, 48 h) [µM]	IC50 (CCRF-CEM; Homo sapiens, CCRF-CEM, 72 h) [µM]	IC50 (HeLa; Homo sapiens, HeLa, 72 h) [µM]	IC50 (HeLa; hela) [µM]	IC50 (CAKI-1) [µM]	IC50 (Huh-7) [µM]	IC50 (L1210; l1210) [µM]	IC50 (CCRF-CEM; ccrf-cem) [µM]
C=CCOC(=O)N1CCC(C(=O)NCc2ccccc2)(N(Cc2ccccc2)C(=O)[C@@H](N)Cc2ccccc2)CC1	49	54	63					
CCC(C)N(C(=O)[C@H](CC(=O)OC)NC(=O)OC(C)(C)C)C1(C(=O)NCc2ccccc2)CCN(Cc2ccccc2)CC1 (some centres undefined)	20	19	16					
COC(=O)C[C@H](NC(=O)OC(C)(C)C)C(=O)N(Cc1ccccc1)C1(C(=O)NCc2ccccc2)CCN(Cc2ccccc2)CC1	18	19	20					
COC(=O)C[C@H](NC(=O)OC(C)(C)C)C(=O)N(C1CC1)C1(C(=O)NCc2ccccc2)CCN(Cc2ccccc2)CC1	14	6.7	7.9					
COC(=O)C[C@H](NC(=O)OC(C)(C)C)C(=O)N(CCNc1ccccc1)C1(C(=O)NCc2ccccc2)CCN(Cc2ccccc2)CC1	21	14	21					
O=C(N[C@@H](Cc1ccccc1)C(=O)N(Cc1ccccc1)C1(C(=O)NCc2ccccc2)CCN(Cc2ccccc2)CC1)Oc1ccccc1	3.5	9	17					
COC(=O)C[C@H](NC(=O)OC(C)(C)C)C(=O)N(C)C1(C(=O)NCc2ccccc2)CCN(Cc2ccccc2)CC1	17	20	11					
COC(=O)C[C@H](NC(=O)OC(C)(C)C)C(=O)N(Cc1ccccc1)C1(C(=O)NCc2ccccc2)CCN(Cc2ccccc2)C1 (single isomer, unassigned; diastereomer-1)	6.2	19		16				
CC(C)(C)OC(=O)N[C@@H](CC(=O)O)C(=O)N(Cc1ccccc1)C1(C(=O)NCc2ccccc2)CCN(Cc2ccccc2)CC1	164	> 200	> 200					
COC(=O)C[C@H](NC(=O)OCc1ccccc1)C(=O)N(Cc1ccccc1)C1(C(=O)NCc2ccccc2)CCN(Cc2ccccc2)CC1	5.8	4.5	14					
C=CCOC(=O)N1CCC(C(=O)NCc2ccccc2)(N(Cc2ccccc2)C(=O)[C@H](CC(=O)OC)NC(=O)OC(C)(C)C)CC1	24	65	107					
COC(=O)C[C@H](NC(=O)OCC1c2ccccc2-c2ccccc21)C(=O)N(Cc1ccccc1)C1(C(=O)NCc2ccccc2)CCN(Cc2ccccc2)CC1	5.4	5.2	14					
CNC(=O)C[C@H](NC(=O)OC(C)(C)C)C(=O)N(Cc1ccccc1)C1(C(=O)NCc2ccccc2)CCN(Cc2ccccc2)CC1	94	63	84					
CCC(C)N(C(=O)[C@H](Cc1ccccc1)NC(=O)OC(C)(C)C)C1(C(=O)NCc2ccccc2)CCN(Cc2ccccc2)CC1 (some centres undefined)	4.2	10	24					
CCC(C)N(C(=O)[C@@H](N)Cc1ccccc1)C1(C(=O)NCc2ccccc2)CCN(Cc2ccccc2)CC1 (some centres undefined)	81	99	90					
CC(C)(C)OC(=O)N[C@@H](CC(N)=O)C(=O)N(Cc1ccccc1)C1(C(=O)NCc2ccccc2)CCN(Cc2ccccc2)CC1	27	26	25					
COC(=O)C[C@H](NC(=O)OC(C)(C)C)C(=O)N(Cc1ccc(F)cc1)C1(C(=O)NCc2ccccc2)CCN(Cc2ccccc2)CC1	22	16	19					
CCC(C)N(C(=O)[C@@H](N)CC(=O)OC)C1(C(=O)NCc2ccccc2)CCN(Cc2ccccc2)CC1 (some centres undefined)	244	238	> 250					
COC(=O)C[C@H](NC(=O)OCc1ccccc1)C(=O)N(C1CC1)C1(C(=O)NCc2ccccc2)CCN(Cc2ccccc2)CC1	5.3	6.2	4.7					
COC(=O)C[C@H](N)C(=O)N(Cc1ccccc1)C1(C(=O)NCc2ccccc2)CCN(Cc2ccccc2)CC1	90	104	100					
CCC(C)N(C(=O)[C@@H](N)CC(=O)OC)C1(C(=O)NCc2ccccc2)CCNCC1 (some centres undefined)	> 250	> 250	> 250					
CCCCNC(=O)C1(N(Cc2ccccc2)C(=O)[C@H](CC(=O)OC)NC(=O)OC(C)(C)C)CCN(Cc2ccccc2)CC1	24	28	36					
COC(=O)C[C@H](NC(=O)OC(C)(C)C)C(=O)N(Cc1cc(OC)c(OC)c(OC)c1)C1(C(=O)NCc2ccccc2)CCN(Cc2ccccc2)CC1	31	23	22					

Compound	IC50 (L1210; Mus musculus, L1210, 48 h) [µM]	IC50 (CCRF-CEM; Homo sapiens, CCRF-CEM, 72 h) [µM]	IC50 (HeLa; Homo sapiens, HeLa, 72 h) [µM]	IC50 (HeLa; hela) [µM]	IC50 (CAKI-1) [µM]	IC50 (Huh-7) [µM]	IC50 (L1210; l1210) [µM]	IC50 (CCRF-CEM; ccrf-cem) [µM]
CC(C)(C)NC(=O)C1(N(C(=O)[C@H](Cc2ccccc2)NC(=O)OCc2ccccc2)C2CC2)CCN(Cc2ccccc2)CC1	6.6	6	26					
COC(=O)C[C@H](NC(=O)OC(C)(C)C)C(=O)N(Cc1ccccc1)C1(C(=O)NCc2ccccc2)CCN(C(=O)OC(C)(C)C)CC1	21	21	24					
CCC(C)N(C(=O)[C@H](CC(=O)OC)NC(=O)OCc1ccccc1)C1(C(=O)NCc2ccccc2)CCN(Cc2ccccc2)CC1 (some centres undefined)	5.3	4.5	4.3		8.7	6.4		
CC(C)(C)NC(=O)C1(N(C(=O)[C@H](Cc2ccccc2)NC(=O)OCc2ccccc2)C2CC2)CCN(C(=O)OC(C)(C)C)CC1	17	15	148					
CC(C)(C)NC(=O)C1(N(C(=O)[C@H](Cc2ccccc2)NC(=O)OC(C)(C)C)C2CC2)CCN(Cc2ccccc2)CC1	14	19	20					
CCC(C)N(C(=O)[C@@H](NC(=O)OCc1ccccc1)[C@@H](C)CC)C1(C(=O)NCc2ccccc2)CCN(Cc2ccccc2)CC1 (some centres undefined)	83	111	119					
CC(C)(C)OC(=O)N[C@@H](Cc1ccc(O)cc1)C(=O)N(Cc1ccccc1)C1(C(=O)NCc2ccccc2)CCN(Cc2ccccc2)CC1	5	5.2	23					
COC(=O)C[C@H](NC(=O)OC(C)(C)C)C(=O)NC1(C(=O)NCc2ccccc2)CCN(Cc2ccccc2)CC1	23	25	24					
CN(C)C(=O)C[C@H](NC(=O)OC(C)(C)C)C(=O)N(Cc1ccccc1)C1(C(=O)NCc2ccccc2)CCN(Cc2ccccc2)CC1	76	59	68					
COC(=O)CNC(=O)C1(N(Cc2ccccc2)C(=O)[C@H](CC(=O)OC)NC(=O)OC(C)(C)C)CCN(Cc2ccccc2)CC1	123	109	227					
COC(=O)C[C@H](NC(=O)OC(C)(C)C)C(=O)N(CC(=O)OC)C1(C(=O)NCc2ccccc2)CCN(Cc2ccccc2)CC1	49	46	32					
C=CCOC(=O)N1CCC(C(=O)NCc2ccccc2)(N(Cc2ccccc2)C(=O)[C@H](Cc2ccccc2)NC(=O)OC(C)(C)C)CC1	4.2	4.7	7		12	8.1		
COC(=O)C[C@H](NC(=O)OC(C)(C)C)C(=O)N(Cc1ccccc1)C1(C(=O)NC2CCCCC2)CCN(Cc2ccccc2)CC1	19	20	21					
CC[C@H](C)[C@H](NC(=O)OCc1ccccc1)C(=O)N(C1CC1)C1(C(=O)NCc2ccccc2)CCN(Cc2ccccc2)CC1	11	16	30					
COC(=O)C[C@H](NC(=O)OC(C)(C)C)C(=O)N(Cc1ccccc1)C1(C(=O)NCc2ccccc2)CCN(Cc2ccccc2)C1 (single isomer, unassigned; diastereomer 2)			18				9	22
CC(C)(C)OC(=O)N1CCC[C@H]1C(=O)N(Cc1ccccc1)C1(C(=O)NCc2ccccc2)CCN(Cc2ccccc2)CC1	61	> 50	137					
COC(=O)C[C@H](NC(=O)OC(C)(C)C)C(=O)N(Cc1ccccc1)C1(C(=O)NC(C)(C)C)CCN(Cc2ccccc2)CC1	23	24	21					
CC(C)(C)OC(=O)N[C@@H](Cc1ccccc1)C(=O)N(Cc1ccccc1)C1(C(=O)NCc2ccccc2)CCN(C(=O)OC(C)(C)C)CC1	5	5.7	13					
COC(=O)C[C@H](NC(=O)OC(C)(C)C)C(=O)N(Cc1ccccc1)C1(C(=O)NCc2ccccc2)CCNCC1	> 200	124	> 167					
CC(C)(C)NC(=O)C1(N(C(=O)[C@H](Cc2ccccc2)NC(=O)OC(C)(C)C)C2CC2)CCN(C(=O)OC(C)(C)C)CC1	14	19	20					
CC[C@@H](C)[C@H](NC(=O)OCc1ccccc1)C(=O)N(Cc1ccccc1)C1(C(=O)NCc2ccccc2)CCN(C(=O)OC(C)(C)C)CC1	5.1	6.8	11					
CC(C)(C)OC(=O)N[C@@H](Cc1c[nH]c2ccccc12)C(=O)N(Cc1ccccc1)C1(C(=O)NCc2ccccc2)CCN(Cc2ccccc2)CC1	4.6	5.9	5.9		14	6.6		
CC[C@H](C)[C@H](NC(=O)OC(C)(C)C)C(=O)N(Cc1ccccc1)C1(C(=O)NCc2ccccc2)CCN(Cc2ccccc2)CC1	4.4	7.1	10					

Source: ChEMBL document CHEMBL3286189, “Discovery and SAR studies of a novel class of cytotoxic 1,4-disubstituted piperidines via Ugi reaction” (Eur J Med Chem, 2014)
